Test: Luciferase/luciferin-expressing antifolate-resistant parasites were used to infect a culture of HepG2 cells that were pre-incubated with compounds. Infected hepatocytes emit light due to the luciferase reaction. Assay results are presented as the percent inhibition of light emission compared to control. […]
Type: functional
Details: Plasmodium berghei, sporozoite; for IC50: read-out: LUCIFERASE INFECTION ASSAY - IC50; for IC90: read-out: LUCIFERASE INFECTION ASSAY - IC90
In short: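 HepG2-A16-CD81EGFP cells (3x10³/well) were seeded 20-26 h before infection, and compound was added 18 h before infection (0.5% DMSO final; library screened at 0.250-39 µM, average 10 µM). Each well received 1x10³ P. berghei GFP-Luc sporozoites from A. stephensi salivary glands, then plates were spun at 330xg for 3 min. After 48 h at 37°C, 5% CO₂, BrightGlo luminescence was read and normalized to 64 DMSO and 64 10 µM atovaquone wells.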

[1] = PBLUC_HILL_SLOPE 1.68, PBLUC_R_SQUARED 0.822
[2] = PBLUC_HILL_SLOPE 1.94, PBLUC_R_SQUARED 0.789
[3] = PBLUC_HILL_SLOPE 1.77, PBLUC_R_SQUARED 0.431

## c1ccc(CNc2nc(Nc3ccccc3)nc3ccccc23)cc1
[1]
  IC50: 476 nM
  IC90: 1760 nM

## N=c1c2ccccc2nnn1-c1cccc(C(F)(F)F)c1
[2]
  IC50: 796 nM
  IC90: 2470 nM

## Cc1cc(Nc2ccc(Cl)cc2)n2nc(C(F)(F)F)nc2n1
[3]
  IC50: 1540 nM
  IC90: 5320 nM
